Measured values: ChEMBL document CHEMBL1153479, “C29 sterols with a cyclopropane ring at C-25 and 26 from the Vietnamese marine sponge Ianthella sp. and their anticancer properties” (Bioorg Med Chem Lett, 2009)
The source made the active and inactive calls. No cut-off for these calls is given here.

Tests used:
[1] = test system: A549; assay: Cytotoxicity against human A549 cells by MTT assay; assay type: functional, cell-based
How it was run: (§1)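 Cytotoxicity was read by MTT assay on human tumour lines: A549 lung, HT-29 colon, MCF-7 breast, SK-OV-3 ovary, and HL-60 and U937 leukaemia. Results are given as IC50 (μM), with values below 100 μM counted as active. A positive control was included.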

[2] = test system: HL-60; assay: Cytotoxicity against human HL60 cells by MTT assay; assay type: functional, cell-based; how it was run: as §1
[3] = test system: HT-29; assay: Cytotoxicity against human HT-29 cells by MTT assay; assay type: functional, cell-based; how it was run: as §1
[4] = test system: MCF7; assay: Cytotoxicity against human MCF7 cells by MTT assay; assay type: functional, cell-based; how it was run: as §1
[5] = test system: SK-OV-3; assay: Cytotoxicity against human SKOV3 cells by MTT assay; assay type: functional, cell-based; how it was run: as §1
[6] = test system: U-937; assay: Cytotoxicity against human U937 cells by MTT assay; assay type: functional, cell-based; how it was run: as §1
[7] = test system: HL-60; assay: Cell cycle distribution in human HL60 cells assessed as cell cycle accumulation at sub-G1 phase at 21.5 uM after 6 hrs by flow cytometry; assay type: functional
How it was run: (§2)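 HL-60 cells exposed for 6, 12 or 24 h, then washed twice in PBS and fixed in 70% ethanol (30 min, 4°C). After a PBS rinse they were stained in the dark with 50 μg/mL propidium iodide plus 50 μg/mL RNase A (30 min, 37°C). DNA content was read by flow cytometry, and the sub-G1 hypodiploid fraction was taken from the DNA histograms.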

[8] = test system: HL-60; assay: Cell cycle distribution in human HL60 cells assessed as cell cycle accumulation at sub-G1 phase at 21.5 uM after 12 hrs by flow cytometry; assay type: functional; how it was run: as §2
[9] = test system: HL-60; assay: Cell cycle distribution in human HL60 cells assessed as cell cycle accumulation at sub-G1 phase at 21.5 uM after 24 hrs by flow cytometry; assay type: functional; how it was run: as §2
[10] = test system: HL-60; assay: Induction of apoptosis in human HL60 cells assessed as increase in number of apoptotic body with condensed and fragmented nuclei at 21.5 uM after 6 to 24 hrs by H33342 staining method; assay type: functional, cell-based
How it was run: (§3)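 HL-60 cells at 3×10^5 cells/mL were exposed for 6, 12 and 24 h, washed twice with PBS and stained with 1 mg/mL Hoechst 33342 (30 min, 37°C). Apoptotic bodies, seen as condensed and fragmented nuclei, were scored by fluorescence microscopy at ×400.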

[11] = test system: HL-60; assay: Cell cycle distribution in human HL60 cells assessed as cell cycle accumulation at sub-G1 phase at 21.3 uM after 6 hrs by flow cytometry; assay type: functional; how it was run: as §2
[12] = test system: HL-60; assay: Cell cycle distribution in human HL60 cells assessed as cell cycle accumulation at sub-G1 phase at 21.3 uM after 12 hrs by flow cytometry; assay type: functional; how it was run: as §2
[13] = test system: HL-60; assay: Cell cycle distribution in human HL60 cells assessed as cell cycle accumulation at sub-G1 phase at 21.3 uM after 24 hrs by flow cytometry; assay type: functional; how it was run: as §2
[14] = test system: HL-60; assay: Induction of apoptosis in human HL60 cells assessed as increase in number of apoptotic body with condensed and fragmented nuclei at 21.3 uM after 6 to 24 hrs by H33342 staining method; assay type: functional, cell-based; how it was run: as §3
[15] = test system: HL-60; assay: Cell cycle distribution in human HL60 cells assessed as cell cycle accumulation at sub-G1 phase at 19.9 uM after 6 hrs by flow cytometry; assay type: functional; how it was run: as §2
[16] = test system: HL-60; assay: Cell cycle distribution in human HL60 cells assessed as cell cycle accumulation at sub-G1 phase at 19.9 uM after 12 hrs by flow cytometry; assay type: functional; how it was run: as §2
[17] = test system: HL-60; assay: Cell cycle distribution in human HL60 cells assessed as cell cycle accumulation at sub-G1 phase at 19.9 uM after 24 hrs by flow cytometry; assay type: functional; how it was run: as §2
[18] = test system: HL-60; assay: Induction of apoptosis in human HL60 cells assessed as increase in number of apoptotic body with condensed and fragmented nuclei at 19.9 uM after 6 to 24 hrs by H33342 staining method; assay type: functional, cell-based; how it was run: as §3

C[C@H](CC[C@@H](C)[C@H]1CC[C@H]2[C@@H]3CC=C4C[C@@H](O)CC[C@]4(C)[C@H]3CC[C@]12C)[C@@H]1C[C@H]1C [PETROSTEROL]
IC50 [1]: 11.5 µM
IC50 [2]: 21.5 µM
IC50 [3]: 46.5 µM
IC50 [4]: 16.4 µM
IC50 [5]: 19.8 µM
IC50 [6]: 18.7 µM
Activity [7]: 12.61%
Activity [8]: 27.4%
Activity [9]: 52.58%
Activity [10]: Active

CC(CCC(C)C1CCC2C3CC4OC45CC(O)CCC5(C)C3CCC12C)C1CC1C (stereo unspecified)
IC50 [1]: 9.8 µM
IC50 [2]: 21.3 µM
IC50 [3]: 69.9 µM
IC50 [4]: 19.4 µM
IC50 [5]: 22.6 µM
IC50 [6]: 19.9 µM
Activity [11]: 11.8%
Activity [12]: 24.92%
Activity [13]: 51.33%
Activity [14]: Active

C[C@H](CC[C@@H](C)[C@H]1CC[C@H]2[C@@H]3CC(=O)C4=CC(=O)CC[C@]4(C)[C@H]3CC[C@]12C)[C@@H]1C[C@H]1C
IC50 [1]: 8.4 µM
IC50 [2]: 19.9 µM
IC50 [3]: 48.2 µM
IC50 [4]: 17.8 µM
IC50 [5]: 16.2 µM
IC50 [6]: 22.1 µM
Activity [15]: 11.19%
Activity [16]: 21.85%
Activity [17]: 48.83%
Activity [18]: Active

O=C1c2c(O)ccc(O)c2C(=O)c2c(NCCNCCO)ccc(NCCNCCO)c21 [MITOXANTRONE]
IC50 [1]: 8 µM
IC50 [2]: 6.3 µM
IC50 [3]: 8.7 µM
IC50 [4]: 7.1 µM
IC50 [5]: 9.8 µM
IC50 [6]: 6.2 µM
